The record followed here is the array DNA melting data of Ke et al. (doi:10.1101/2024.01.08.574731).

Series [1] is described as follows: folding enthalpy; higher = less favourable; fluorescence melt of hairpins on a sequencing array, two-state fit. To be noted: sodium 0.088 M. The procedure, abridged:
(§1)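 Library hairpins on a sequenced MiSeq flow cell carried annealed Cy3 and quencher oligos, and their Cy3 fluorescence was imaged in 50 mM Na-HEPES pH 8.0 with 25 mM NaCl, in 2.5 °C steps up to 60 °C. Signals were normalised to Cy3 before quenching and to control constructs. Melting temperature and folding enthalpy were obtained from bootstrapped two-state fits, combined by inverse-variance weighting across four replicates, and the fitted temperatures were then raised by 9.35 °C to match UV melts.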

Series [2] in a line: melting temperature; fluorescence melt of hairpins on a sequencing array, two-state fit, raised by 9.35 °C to match UV melts. Conditions: sodium 0.088 M. The procedure, abridged: as §1

Turning to GGTTACGAAAGTATTACC ((((((....)))..))), the folding enthalpy in series [1] was -63.6 kJ/mol. In addition, in series [2], the Tm was 29.6 °C.
For GGTTACGGAAACATAACC (((((.(....).))))), in series [1], the folding enthalpy was -71.3 kJ/mol. Also, the Tm in series [2] stood at 35.8 °C.
For the sequence GGTTACGGAAACGTAGCC ((.((((....)))).)), in series [1], the folding enthalpy is -120 kJ/mol. Also, the Tm in series [2] came out at 51.7 °C.
Consider GGTTACGGAAACGTAGTC (..((((....))))..), for which the folding enthalpy in series [1] was -53.1 kJ/mol. Besides, the Tm in series [2] is 25.7 °C.
For GGTTAGCGAAAGCTTACC (((.(((....))).))) the same measures were -97.2 kJ/mol and 52 °C.
In the same order, the values of GGTTAGGGAAACCTGATC (.(.(((....))).).) are -48.9 kJ/mol and 31 °C.
For GGTTATCGAAAGATGACC (((.(((....))).))) the same measures were -204 kJ/mol and 51.7 °C.
Regarding GGTTATGGAAACACAACC ((((.((....)).)))), the folding enthalpy in series [1] was -103 kJ/mol. In series [2], the Tm amounted to 33.8 °C.
For GGTTATGGAAACATAACC (((((((....))))))) the same measures were -172 kJ/mol and 55.6 °C.
In the same order, the values of GGTTCAGGAAACTGGATC (.(.(((....))).).) are -42.7 kJ/mol and 30 °C.
For GGTTCCCCGAAAGGGACC (((..(((....)))))), the folding enthalpy in series [1] was -74.9 kJ/mol. Moreover, in series [2], the Tm is 45 °C.
With GGTTCCCGAAAGGGGACC (((.(((....))).))), the folding enthalpy in series [1] was -129 kJ/mol. Also, in series [2], the Tm is 67.6 °C.
Regarding GGTTCCGAAAGGAGAACC ((((((....)))..))), the folding enthalpy in series [1] is -102 kJ/mol. Moreover, the Tm in series [2] worked out at 45.1 °C.
For GGTTCCGGAAACGAAACC ((((.((....)).)))), in series [1], the folding enthalpy was -104 kJ/mol. The Tm in series [2] is 42.9 °C.
Turning to GGTTCCGGAAACGGAGTC (..((((....))))..), the folding enthalpy in series [1] was -49 kJ/mol. For the same sequence, the Tm in series [2] is 34.1 °C.
Consider GGTTCCGGAAACGGGATC (.(.(((....))).).), for which the folding enthalpy in series [1] is -81.3 kJ/mol. The Tm in series [2] turned out to be 39.9 °C.
Consider GGTTCCTCGAAAGAGACC (((..(((....)))))), for which, in series [1], the folding enthalpy is -42.4 kJ/mol. In addition, the Tm in series [2] turned out to be 25.8 °C.
On to GGTTCGGGAAACCGAACC (((((((....))))))), for which the folding enthalpy in series [1] is -160 kJ/mol. Also, the Tm in series [2] stood at 69.2 °C.
In the case of GGTTCGGGAAACCGAGTC (..((((....))))..), the folding enthalpy in series [1] was -54.6 kJ/mol. For the same sequence, the Tm in series [2] stood at 36.5 °C.
As to GGTTCTGGAAACAGAATC (.(((((....))))).), the folding enthalpy in series [1] was -143 kJ/mol. Besides, the Tm in series [2] was 45 °C.
GGTTCTGGAAACAGAGCC ((.((((....)))).)): the folding enthalpy in series [1] is -128 kJ/mol. Besides, the Tm in series [2] was found to be 50.6 °C.
Take GGTTCTGGAAACAGGACC (((.(((....))).))): in series [1], the folding enthalpy is -190 kJ/mol. Also, in series [2], the Tm is 50.6 °C.
With GGTTCTTCGAAAGAAACC (((..(((....)))))), the folding enthalpy in series [1] was -56.2 kJ/mol. For the same sequence, the Tm in series [2] came to 29.1 °C.
For GGTTGACGAAAGTCTACC (((.(((....))).))) the same measures were -139 kJ/mol and 53.8 °C.
In the case of GGTTGAGGAAACTTGACC (((..((....))..))), the folding enthalpy in series [1] was -61.2 kJ/mol. Also, the Tm in series [2] was found to be 32.1 °C.
Regarding GGTTGCCCGAAAGGGACC (((..(((....)))))), the folding enthalpy in series [1] was -48.3 kJ/mol. Moreover, in series [2], the Tm amounted to 37.9 °C.
Consider GGTTGCGAAAGCAAAACC ((((((....)))..))), for which the folding enthalpy in series [1] is -81.5 kJ/mol. Further, the Tm in series [2] amounted to 48.9 °C.
For GGTTGCGAAAGCAATACC ((((((....)))..))) the same measures were -55.6 kJ/mol and 42.9 °C.
As for GGTTGCGAAAGCACAACC ((((((....)))..))), the folding enthalpy in series [1] is -82.2 kJ/mol. The Tm in series [2] stood at 44.2 °C.
In the same order, the values of GGTTGCGGAAACGCGATC (.(.(((....))).).) are -82.3 kJ/mol and 41.7 °C.
On to GGTTGCGGAAACGTAGCC ((.(.((....)).).)), for which the folding enthalpy in series [1] was -114 kJ/mol. Also, the Tm in series [2] worked out at 40.2 °C.
Regarding GGTTGCGGAAACGTGACC (((..((....))..))), the folding enthalpy in series [1] was -135 kJ/mol. Further, in series [2], the Tm came to 48.8 °C.
Take GGTTGGCCGAAAGGCACC (((..(((....)))))): the folding enthalpy in series [1] is -53.4 kJ/mol. The Tm in series [2] was 41.4 °C.
Regarding GGTTGGCGAAAGCCGACC (((.(((....))).))), the folding enthalpy in series [1] is -123 kJ/mol. Further, in series [2], the Tm amounted to 69.3 °C.
Regarding GGTTGGGGAAACCCAACC (((((((....))))))), the folding enthalpy in series [1] is -154 kJ/mol. Besides, the Tm in series [2] was found to be 66.4 °C.
As to GGTTGGGGAAACCCAGCC ((.((((....)))).)), the folding enthalpy in series [1] was -180 kJ/mol. Further, the Tm in series [2] came to 53.7 °C.
Regarding GGTTGGGGAAACTCAGCC ((.((.(....).)).)), in series [1], the folding enthalpy is -128 kJ/mol. Also, in series [2], the Tm was 36.1 °C.
